This passage reports EC50, IC50 and GI50 results from ChEMBL document CHEMBL1142265, “Discovery of 4-aryl-4H-chromenes as a new series of apoptosis inducers using a cell- and caspase-based HTS assay. Part 5: modifications of the 2- and 3-positions” (Bioorg Med Chem Lett, 2008).

The subject of test [1] is T47D. In words: Induction of apoptosis in human T47D cells assessed as caspase activation by HTS assay. The format is functional, cell-based.
Test [2] is described as follows: Inhibition of tubulin polymerization.
In test [3] the test system is T47D. Kind of test: Growth inhibition of human T47D cells. The class given is functional. A digest of the protocol: (§1)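 GI50 from a cell growth inhibition assay in T47D, HCT116 and SNU398 cells, run in 96-well format following an earlier protocol. Values are means of three or more experiments ± SEM.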
Test [4] concerns SNU-398. In words: Growth inhibition of human SNU398 cells. The format is functional. A digest of the protocol: as §1
Test [5] relates to SNU-398. Kind of test: Induction of apoptosis in human SNU398 cells assessed as caspase activation by HTS assay. The class given is functional, cell-based.
Test [6] relates to HCT-116. In words: Induction of apoptosis in human HCT116 cells assessed as caspase activation by HTS assay. The format is functional, cell-based.
Test [7] relates to HCT-116. In words: Growth inhibition of human HCT116 cells. The format is functional. Put shortly: as §1

Bounds are passed on as bounds.

On to `N#CC1=C(N)Oc2c(ccc3[nH]ccc23)C1c1ccccc1` (stereo unspecified), for which, in the test with T47D [1], the EC50 (commonly the midpoint of the concentration-response curve) was 270 nM. Half-maximal inhibition in test [2] (IC50) was put at 3000 nM.
As to `COc1cc(C2C(C#N)=C(N)Oc3c2ccc2[nH]ccc32)cc(Br)c1OC` (stereo unspecified), inhibition in test [2] was half-maximal at 500 nM (IC50).
As for `CCOC(=O)C1=C(N)Oc2c(ccc3[nH]ccc23)C1c1cc(Br)c(OC)c(OC)c1` (stereo unspecified), the GI50 (in general, the concentration giving 50% growth inhibition) in the test with T47D [3] came out at 3300 nM; with SNU-398 [4], 1600 nM; with HCT-116 [7] it was 4300 nM. In addition, the results for the EC50 in the test with T47D [1], with SNU-398 [5] and with HCT-116 [6] were 3200 nM, 2200 nM and 3000 nM, respectively.
With `COc1cc(C2C(C#N)=C(NC(=O)Nc3ccccc3)Oc3cc(N(C)C)ccc32)cc(Br)c1OC` (stereo unspecified), the EC50 in the test on T47D [1] was 68 nM; with SNU-398 [5], 93 nM; with HCT-116 [6] it was 84 nM.
Consider `COc1cc(C2C(C#N)=COc3c2ccc2c3ccn2C)cc(Br)c1OC` (stereo unspecified), for which the GI50 with T47D [3] came out at 6 nM; in the test with SNU-398 [4] it was 4 nM; in the test on HCT-116 [7], 6 nM. Also, the figures for the EC50 in the test with T47D [1], with SNU-398 [5] and with HCT-116 [6] were 29 nM, 34 nM and 38 nM, respectively. Besides, the IC50 – broadly, the concentration needed to halve the response being measured – in test [2] was under 500 nM.
On to `COc1cc(C2C(C#N)=COc3c2ccc2[nH]ccc32)cc(Br)c1OC` (stereo unspecified), for which the GI50 in the test on T47D [3] came to 73 nM; in the test on SNU-398 [4], 34 nM; in the test with HCT-116 [7], 53 nM. Moreover, the EC50 in the test with T47D [1] turned out to be 47 nM; in the test with SNU-398 [5] it was 52 nM; in the test with HCT-116 [6] it was 66 nM. Besides, the IC50 in test [2] was under 500 nM.
Take `CCn1ccc2c3c(ccc21)C(c1cc(Br)c(OC)c(OC)c1)C(C#N)=CO3` (stereo unspecified): the EC50 in the test with T47D [1] worked out at 70 nM; in the test on SNU-398 [5], 87 nM; in the test on HCT-116 [6], 150 nM.
Take `COc1cc(C2C(C#N)=COc3cc(N(C)C)ccc32)cc(Br)c1OC` (stereo unspecified): the GI50 came out at 66 nM in the test with T47D [3], 17 nM with SNU-398 [4] and 51 nM in the test on HCT-116 [7]. Also, the values for the EC50 in the test with T47D [1], in the test on SNU-398 [5] and in the test with HCT-116 [6] were 65 nM, 77 nM and 93 nM, respectively.
Consider `COc1cc(C2C(C#N)=C(N3C(=O)CCC3=O)Oc3cc(N(C)C)ccc32)cc(Br)c1OC` (stereo unspecified), for which the EC50 in the test with T47D [1] is 250 nM; in the test with SNU-398 [5] it was 190 nM; with HCT-116 [6] it was 420 nM.
Consider `COC(=O)C1=C(N)Oc2c(ccc3[nH]ccc23)C1c1cc(Br)c(OC)c(OC)c1` (stereo unspecified), for which the results for the EC50 in the test with T47D [1], with SNU-398 [5] and in the test with HCT-116 [6] were 1400 nM, 1000 nM and 660 nM, respectively.
